Results taken from ChEMBL document CHEMBL1140439, “Pharmacophore modeling, docking, and principal component analysis based clustering: combined computer-assisted approaches to identify new inhibitors of the human rhinovirus coat protein” (J Med Chem, 2005).

Key:
[1] = Percent toxicity at 100 ug/mL on OH-I cells; range 50-100 %; type: functional, Homo sapiens
Summary of the method: (§1)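 Static toxicity test on uninfected OH-I monolayers at or near 100% confluency, in 2% McCoy's with 0.25% DMSO. Compound given at the three highest concentrations (100, 32, 10 ug/mL). Monolayer reduction was scored against cell control; 50% or greater reduction counted as cytotoxic.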

[2] = system: WI-38; assay: Effective concentration dissolved in DMSO against HRV serotype 39 in WI-38 cells by multiple-cycle CPE inhibition assay; microscopic; type: functional, cell-based; conditions: Homo sapiens
Summary of the method: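 Multiple-cycle CPE assay with HRV serotype 39 on 100% confluent WI-38 fibroblasts in 5% EMEM, 0.5% DMSO final. Triplicate monolayers received compound at 32, 10, 3.2, 1.0, 0.1 ug/mL plus three serial log virus dilutions. Read only microscopically (staining too weak) after virus controls reached 80–100% CPE at 32–320 TCID50. EC50 is the concentration giving 50% CPE inhibition.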

[3] = Effective concentration dissolved in DMSO against HRV serotype 39 in OH-I cells by multiple-cycle CPE inhibition assay; microscopic; type: functional, cell-based, Homo sapiens
Summary of the method: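 Multiple-cycle CPE inhibition assay, HRV serotype 39 (ATCC), 85% confluent OH-I monolayers in 2% McCoy's, 0.25% DMSO final. Triplicate wells received compound then three serial log virus dilutions. EC50 taken as the concentration giving 50% CPE inhibition.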

[4] = Effective concentration dissolved in DMSO against HRV serotype 39 in OH-I cells by multiple-cycle CPE inhibition assay; spectrophotometric; type: functional, cell-based, Homo sapiens
Summary of the method: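 HRV serotype 39 CPE inhibition assay in triplicate 85% confluent OH-I monolayers, 2% McCoy's, 0.25% DMSO final, compound at 100–0.1 ug/mL. Once virus controls reached 80–100% CPE (32–320 TCID50), cells were stained with 0.4% crystal violet for 20–30 min at room temperature, destained with 30% methanol/10% acetic acid, and OD read at 550 nm. EC50 is the concentration giving a 50% OD increase versus virus control, from Chou–Chou dose-effect analysis.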

[5] = system: WI-38; assay: Cytostatic concentration against WI-38 cells; type: functional, Homo sapiens
[6] = Percent toxicity at 10 ug/mL on OH-I cells; range 50-100 %; type: functional, Homo sapiens; summary of the method: as §1
[7] = Percent toxicity at 32 ug/mL on OH-I cells; range 50-100 %; type: functional, Homo sapiens; summary of the method: as §1
[8] = system: WI-38; assay: Percent toxicity at 10 ug/mL on WI-38 cells; type: functional, Homo sapiens
Summary of the method: (§2)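 Static toxicity test on uninfected WI-38 monolayers at or near 100% confluency, in 5% EMEM with 0.5% DMSO. Compound given at the three highest concentrations (32, 10, 3.2 ug/mL). Monolayer reduction was scored against cell control; 50% or greater reduction counted as cytotoxic.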

[9] = system: WI-38; assay: Percent toxicity at 32 ug/mL on WI-38 cells; type: functional, Homo sapiens; summary of the method: as §2
[10] = Percent toxicity at 10 ug/mL on OH-I cells; type: functional, Homo sapiens; summary of the method: as §1

SMILES | Toxicity [1] [%] | EC50 [2] [µM] | EC50 [3] [µM] | EC50 [4] [µM] | Cytostatic concentration [5] [µg/mL] | Toxicity [6] [%] | Toxicity [7] [%] | Toxicity [8] | Toxicity [9] | Toxicity [10] [%]
COC(=O)c1ccc(CSc2nnc(-c3ccc4ncccc4c3)n2C)cc1 | 30 | < 82 | 142 | 88.4 | – | – | – | – | – | –
Cc1cc(CCCOc2c(C)cc(-c3noc(C(F)(F)F)n3)cc2C)on1 [PLECONARIL] | – | – | – | – | 30 | – | – | – | – | –
Cc1csc2c(N3CCN(C(=O)Nc4ccc(OC(F)(F)F)cc4)CC3)ncnc12 | 100 | 48 | 7.3 | 4.3 | – | 100 | 100 | – | – | –
O=C(Nc1ccc(SC(F)(F)F)cc1)Nc1ccc(-n2ccc(C(F)(F)F)n2)cc1 | 100 | 11.2 | 247 | 246 | – | 100 | 100 | <=50% | <=50% | –
CCOC(=O)/C=C/[C@H](C[C@@H]1CCNC1=O)NC(=O)[C@@H](CC(=O)[C@@H](NC(=O)c1cc(C)on1)C(C)C)Cc1ccc(F)cc1 [RUPINTRIVIR] | – | – | – | – | >100 | – | – | – | – | –
CC1(C)CCc2cc(CN3CCN(c4ccc(C(F)(F)F)cn4)CC3)ccc2O1 | 100 | 165 | 15 | 17 | – | – | 100 | – | – | 30
COc1cc2c(cc1OC)C(C)N(C(=O)Nc1ccc(OC(F)(F)F)cc1)CC2 (stereo not drawn) | 100 | < 78 | 121 | 4.9 | – | 100 | 100 | – | – | –
CC1(C)CCc2cc(CN3CCN(c4ncc(C(F)(F)F)cc4Cl)CC3)ccc2O1 | 100 | < 72.7 | 35.7 | 32.1 | – | – | 100 | – | – | 30
